ChEMBL document CHEMBL2331188, “Synthesis and biochemical activities of antiproliferative amino acid and phosphate derivatives of microtubule-disrupting β-lactam combretastatins” (Eur J Med Chem, 2013)
≈ marks a conversion by molar mass, not a printed value. Calls of active or inactive are those of the source. No cut-off for these calls is given here.

Legend:
[1] = Half life in human plasma at pH 4 to 9; type: ADME, cell-free
MCF7 [2] = experiment: Induction of cell cycle arrest in human MCF7 cells assessed as accumulation of cells in G2/M phase at 100 nM after 48 hrs by propidium iodide staining based flow cytometry; type: functional
How it was run: (§1)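 MCF-7 cells seeded at 1 × 10⁵ cells/cm³ and treated after 24 h for 48 h; vehicle was 1% ethanol v/v. Cells were fixed in 70% ethanol:PBS overnight at −20 °C, then stained with RNase 0.5 mg/mL and propidium iodide 0.15 mg/mL for 30 min at 37 °C. Analysed by flow cytometry, at least 10,000 gated cells, sub-diploid counted as sub-G1. Mean ± SEM of at least three experiments; one-way ANOVA with Bonferroni test.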

MCF7 [3] = experiment: Induction of microtubule depolymerization in human MCF7 cells assessed as complete loss of microtubule formation at 100 nM after 16 hrs by immunofluorescence analysis; type: cell-based
How it was run: (§2)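 MCF-7 cells seeded at 1 × 10⁵ per well on chamber slides and treated 16 h; vehicle was 1% ethanol v/v. Fixed in methanol at −20 °C for 30 min and blocked in 5% BSA/PBST. Stained with anti-α-tubulin DM1A (1:20) and then FITC anti-mouse (1:100), each 1 h at room temperature, with DAPI counterstain. Imaged by confocal microscopy; three separate experiments.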

MCF7 [4] = experiment: Induction of cell cycle arrest in human MCF7 cells assessed as accumulation of cells in sub-G1 phase at 100 nM after 48 hrs by propidium iodide staining based flow cytometry; type: functional; how it was run: as §1
MCF7 [5] = experiment: Induction of mitotic catastrophe in human MCF7 cells at 100 nM after 16 hrs by immunofluorescence analysis; type: functional, cell-based; how it was run: as §2
MCF7 [6] = experiment: Antiproliferative activity against human MCF7 cells assessed as inhibition of cell growth after 72 hrs by MTT assay; type: functional, cell-based; details: MCF7, 72 h
How it was run: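 MCF-7 cells in MEM with 10% FBS, 2 mM L-glutamine, penicillin/streptomycin and 1% non-essential amino acids. Seeded at 2.5 × 10⁴ cells/mL, grown 24 h at 37 °C, then dosed from ethanol stocks over 1 nM–100 µM for 72 h; vehicle was ethanol 1% v/v. Read-out was MTT at 1 mg/mL for 2 h, solubilised in DMSO, absorbance relative to control as 100% viability. Triplicate; mean ± S.E.M of at least three experiments.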

[7] = Aqueous solubility of the compound after 24 hrs by HPLC analysis; type: physicochemical; details: aqueous medium
How it was run: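 Compound was shaken in water at 300 shakes/min for 24 h, then filtered. The filtrate was quantified by HPLC on a C18 column with acetonitrile/water 70:30 at 1 mL/min, detection at 254 nm. The value is the maximum of n = 3.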

Bos taurus [8] = organism: Bos taurus; experiment: Inhibition of bovine brain tubulin polymerization at 10 uM measured every 30s for 60 mins by spectrophotometric analysis
Bos taurus [9] = organism: Bos taurus; experiment: Inhibition of bovine brain tubulin polymerization measured every 30s for 60 mins by spectrophotometric analysis
[10] = Inhibition of bovine brain tubulin polymerization measured every 30s for 30 mins by spectrophotometric analysis; set-up: species or system Bos taurus
[11] = Solubility in human plasma at pH 7.2 to 7.5; type: ADME, cell-free
[12] = Solubility in human plasma; type: ADME, cell-free
Colon 26 = experiment: Antiproliferative activity against mouse Colon 26 cells assessed as inhibition of cell growth; type: functional, cell-based
MCF7 [13] = experiment: Induction of mitotic catastrophe in human MCF7 cells at 1 uM after 16 hrs by immunofluorescence analysis; type: functional, cell-based; how it was run: as §2
MCF7 [14] = experiment: Induction of cell cycle arrest in human MCF7 cells assessed as accumulation of cells in G2/M phase at 1 uM after 48 hrs by propidium iodide staining based flow cytometry; type: functional; how it was run: as §1
MCF7 [15] = experiment: Induction of cell cycle arrest in human MCF7 cells assessed as accumulation of cells in sub-G1 phase at 1 uM after 48 hrs by propidium iodide staining based flow cytometry; type: functional; how it was run: as §1
MCF7 [16] = experiment: Induction of microtubule depolymerization in human MCF7 cells assessed as complete loss of microtubule formation at 1 uM after 16 hrs by immunofluorescence analysis; type: cell-based; how it was run: as §2

`COc1ccc([C@H]2[C@H](c3ccccc3)C(=O)N2c2cc(OC)c(OC)c(OC)c2)cc1N` gave a half-life [1] greater than 24 h.
In the case of `COc1ccc([C@H]2[C@H](c3cccs3)C(=O)N2c2cc(OC)c(OC)c(OC)c2)cc1OP(=O)(O)O`, the Activity (MCF7 [2]) is reported as “Active”, the Activity (MCF7 [3]) is reported as “Active” and the Activity (MCF7 [4]) is reported as “Active”. For the same molecule, the Activity (MCF7 [5]) was “Active”, the IC50 (MCF7 [6]) was 20 nM and the solubility at 24 h [7] was 450 µg/mL (≈ 863 µM).
With `COc1ccc([C@H]2[C@H](c3ccc(NC(=O)[C@H](C)N)cc3)C(=O)N2c2cc(OC)c(OC)c(OC)c2)cc1` the IC50 (MCF7 [6]) was 35 nM.
For `COc1ccc([C@H]2[C@H](c3ccc(NC(=O)[C@@H](N)CCCCN)cc3)C(=O)N2c2cc(OC)c(OC)c(OC)c2)cc1`, the IC50 (MCF7 [6]) was 690 nM.
With `COc1ccc([C@H]2[C@H](c3ccc(NC(=O)[C@@H](N)C(C)C)cc3)C(=O)N2c2cc(OC)c(OC)c(OC)c2)cc1` the IC50 (MCF7 [6]) was 50 nM and the solubility at 24 h [7] was 4 µg/mL (≈ 7.5 µM).
For `COc1ccc([C@H]2[C@H](c3ccc(O)cc3)C(=O)N2c2cc(OC)c(OC)c(OC)c2)cc1OP(=O)(O)O`, the inhibition (Bos taurus [8]) was “inactive”, the Activity (MCF7 [2]) was “Active” and the half-life [1] was greater than 24 h. For the same molecule, the Activity (MCF7 [3]) was “Active”, the Activity (MCF7 [4]) was “Active” and the Activity (MCF7 [5]) was “Active”. For the same molecule, the IC50 (MCF7 [6]) was 22 nM and the solubility at 24 h [7] was 140 µg/mL (≈ 263 µM).
In the case of `COc1ccc([C@H]2[C@H](c3ccccc3)C(=O)N2c2cc(OC)c(OC)c(OC)c2)cc1NC(=O)[C@@H](N)Cc1ccc(O)cc1`, the IC50 (MCF7 [6]) is reported as 740 nM.
With `COc1ccc([C@H]2[C@H](c3ccccc3)C(=O)N2c2cc(OC)c(OC)c(OC)c2)cc1OP(=O)(O)O` the inhibition (Bos taurus [8]) was “inactive”, the Activity (MCF7 [2]) was “Active” and the Activity (MCF7 [4]) was “Active”. For the same molecule, the IC50 (MCF7 [6]) was 71 nM and the solubility at 24 h [7] was 300 µg/mL (≈ 582 µM).
Work on `CC[C@H](C)[C@H](N)C(=O)Nc1cc([C@H]2[C@H](c3ccccc3)C(=O)N2c2cc(OC)c(OC)c(OC)c2)ccc1OC` yielded an IC50 (MCF7 [6]) of 1100 nM and a solubility at 24 h [7] of 110 µg/mL (≈ 201 µM).
Molecule `COc1ccc([C@H]2[C@H](c3ccccc3)C(=O)N2c2cc(OC)c(OC)c(OC)c2)cc1NC(=O)[C@@H](N)CCCCN` has an IC50 (MCF7 [6]) of 9800 nM.
For `COc1ccc([C@H]2[C@H](c3ccc(N)cc3)C(=O)N2c2cc(OC)c(OC)c(OC)c2)cc1`, the half-life [1] was greater than 24 h.
In the case of `COc1ccc([C@H]2[C@H](c3ccc(NC(=O)[C@@H](N)Cc4ccccc4)cc3)C(=O)N2c2cc(OC)c(OC)c(OC)c2)cc1`, the Activity (MCF7 [2]) is reported as “Active”, the Activity (MCF7 [3]) is reported as “Active” and the Activity (MCF7 [4]) is reported as “Active”. The inhibition (Bos taurus [9]) was “Dose-dependent effect”, the Activity (MCF7 [5]) was “Active” and the IC50 (MCF7 [6]) was 27 nM. For the same molecule, the solubility at 24 h [7] was 140 µg/mL (≈ 241 µM) and the IC50 [10] was 2400 nM.
`COc1ccc([C@H]2[C@H](c3ccccc3)C(=O)N2c2cc(OC)c(OC)c(OC)c2)cc1NC(=O)[C@@H](N)CO` showed an IC50 (MCF7 [6]) of 780 nM and a solubility at 24 h [7] of 200 µg/mL (≈ 383 µM).
For `COc1ccc([C@H]2[C@H](c3ccccc3)C(=O)N2c2cc(OC)c(OC)c(OC)c2)cc1NC(=O)[C@@H](N)Cc1ccccc1`, the IC50 (MCF7 [6]) was 1130 nM.
In the case of `COc1ccc([C@H]2[C@H](c3ccc(NC(=O)[C@@H](N)CO)cc3)C(=O)N2c2cc(OC)c(OC)c(OC)c2)cc1`, the IC50 (MCF7 [6]) is reported as 860 nM.
With `COc1ccc([C@H]2[C@H](c3ccccc3)C(=O)N2c2cc(OC)c(OC)c(OC)c2)cc1NC(=O)[C@H](C)N` the IC50 (MCF7 [6]) was 760 nM and the solubility at 24 h [7] was 370 µg/mL (≈ 732 µM).
`COc1ccc([C@H]2[C@H](c3ccc(NC(=O)CN)cc3)C(=O)N2c2cc(OC)c(OC)c(OC)c2)cc1` showed a half-life [1] greater than 24 h, an IC50 (MCF7 [6]) of 91 nM and a solubility at 24 h [7] of 60 µg/mL (≈ 122 µM).
`COc1ccc([C@H]2[C@H](c3ccc(O)cc3)C(=O)N2c2cc(OC)c(OC)c(OC)c2)cc1O` gave a half-life [1] greater than 24 h.
With `COc1ccc(/C=C\c2cc(OC)c(OC)c(OC)c2)cc1NC(=O)[C@@H](N)CO` [OMBRABULIN] the solubility [11] was 110 µg/mL (≈ 273 µM), the solubility [12] was 3300 µg/mL (≈ 8200 µM) and the IC50 (Colon 26) was 27.2 nM.
Work on `COc1ccc([C@H]2[C@H](c3ccccc3)C(=O)N2c2cc(OC)c(OC)c(OC)c2)cc1NC(=O)CN` yielded an IC50 (MCF7 [6]) of 1100 nM.
With `COc1ccc([C@H]2[C@H](c3ccccc3)C(=O)N2c2cc(OC)c(OC)c(OC)c2)cc1NC(=O)[C@@H](N)C(C)C` the Activity (MCF7 [13]) was “Active”, the half-life [1] was greater than 24 h and the Activity (MCF7 [14]) was “Active”. The inhibition (Bos taurus [9]) was “Dose-dependent effect”, the Activity (MCF7 [15]) was “Active” and the IC50 (MCF7 [6]) was 460 nM. For the same molecule, the Activity (MCF7 [16]) was “Active”, the solubility at 24 h [7] was 110 µg/mL (≈ 206 µM) and the IC50 [10] was 5200 nM.
In the case of `COc1ccc(/C=C\c2cc(OC)c(OC)c(OC)c2)cc1N`, the solubility [12] is reported as 3300 µg/mL (≈ 10500 µM).
